In publication PMC10443532 (ACS Chemical Biology, 2023):

Target: T1, recombinant mouse Nape-pld (Mus musculus, UniProt Q8BH82)
T1 sequence (Q8BH82 1-396): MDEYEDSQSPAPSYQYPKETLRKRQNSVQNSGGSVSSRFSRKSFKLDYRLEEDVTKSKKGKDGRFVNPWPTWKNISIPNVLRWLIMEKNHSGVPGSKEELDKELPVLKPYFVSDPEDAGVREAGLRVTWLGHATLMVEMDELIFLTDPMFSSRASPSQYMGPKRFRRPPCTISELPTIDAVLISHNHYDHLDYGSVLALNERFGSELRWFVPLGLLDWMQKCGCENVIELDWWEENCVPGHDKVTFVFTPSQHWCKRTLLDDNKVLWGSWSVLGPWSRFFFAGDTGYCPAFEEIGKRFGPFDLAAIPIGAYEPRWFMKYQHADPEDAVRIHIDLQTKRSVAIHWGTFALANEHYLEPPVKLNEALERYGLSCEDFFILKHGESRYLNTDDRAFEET
Test: VU534 competition assays with compounds known to bind Nape-pld
Type: biochemical
Settings: for Effect on Nape-pld activity (compound alone): in presence of 0.4% NOG, 100 μM PE, 1 mM DCA
How it was run: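 Enzyme (final 0.4 μg, 50 mM Tris, 0.4% N-octylglucoside) was preincubated with vehicle or a competitor for 30 min: dioleoyl-PE 100 μM, deoxycholic acid 1 mM, bithionol 3 μM or LEI-401 30 μM. Alternatively, 15 μM of an analog was used for 5 min. Graded test compound followed for 60 min, then flame-NAPE (0.5 μM) plus N-oleoyl-PE (9.5 μM). The 5-min fluorescence change was normalized to vehicle, 0 μM.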

Row | SMILES | Effect on Nape-pld activity (compound alone) | Effect on ability of 5 μM VU534 to activate Nape-pld (graded concentrations of LEI-401 or VU233, flame-NAPE (Figure S5))
1 | C[C@H](CCC(=O)O)[C@H]1CC[C@H]2[C@@H]3CC[C@@H]4C[C@H](O)CC[C@]4(C)[C@H]3C[C@H](O)[C@]12C [DCA, deoxycholic acid] | slight, but nonsignificant trend for inhibition | –
2 | O=C(NCC1CC1)c1cc(N2CC[C@H](O)C2)nc(N2CCC[C@@H](c3ccccc3)C2)n1 [LEI-401] | – | reduced the ability of 5 μM VU534 to activate Nape-pld in a concentration-dependent manner
3 | CCCCCCCC/C=C\CCCCCCCC(=O)OC[C@H](COP(=O)(O)OCCN)OC(=O)CCCCCCC/C=C\CCCCCCCC [PE, dioleoylphosphatidylethanolamine] | slight, but nonsignificant trend for inhibition | –
